These results are taken from ChEMBL document CHEMBL2331551, “TOPS-MODE model of multiplexing neuroprotective effects of drugs and experimental-theoretic study of new 1,3-rasagiline derivatives potentially useful in neurodegenerative diseases” (2013).

Structures are written as SMILES.

Common to all, as to format: functional, Neuron
Assay [1] in a line: Neuroprotection in Sprague-Dawley rat embryonic motor cortex neurons assessed as protection against 100 uM H2O2-induced neuronal death at 5 uM by MTT method. The procedure, abridged:
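Primary neurons cultured from embryonic day-19 Sprague-Dawley rat motor cortex. Cells were exposed to compound in the presence of H2O2 as the neurotoxic insult. Viability was read as MTT reduction, which reflects mitochondrial integrity and function and indicates the number of viable cells. Protection is given as mean ± SEM of at least three independent experiments.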

Assay [2] is described as follows: Neuroprotection in Sprague-Dawley rat embryonic motor cortex neurons at 5 uM by MTT method. Put shortly: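 Cultured neurons from embryonic day-19 Sprague-Dawley rat motor cortex, with compound alone and no neurotoxic agent added. Viability measured by MTT reduction, read as mitochondrial functional activity and number of cells present in culture. Neuroprotection expressed as % (NP), mean ± SEM of at least three independent experiments.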
For orientation: Tetrazolium assays rely on reduction of a dye to a coloured formazan, in cell work by metabolically active cells.

Assay [3] is described as follows: Neuroprotection in Sprague-Dawley rat embryonic motor cortex neurons assessed as protection against 100 uM glutamate-induced excitotoxicity at 5 uM by MTT method. The procedure, abridged:
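Primary cultures of motor cortex neurons from 19-day Sprague-Dawley rat embryos, challenged with glutamate as neurotoxic agent alongside the compound. Cell viability read by MTT reduction, taken as mitochondrial integrity and functional activity, reflecting the number of viable cells. Neuroprotection (NP) reported in %, as mean ± SEM from at least three independent experiments.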

As for `C#CCN[C@@H]1C[C@@H](O)c2ccccc21`, the Activity in assay [1] is on record as 14.5%; in assay [2] it was 23.4%; in assay [3], 15.2%.

Turning to `C#CCN[C@@H]1C[C@H](O)c2ccccc21`, the results for the Activity in assay [1], in assay [2] and in assay [3] were 46.2%, 0% and 0%, respectively.

Take `C#CCN(CC#C)[C@@H]1C[C@H](O)c2ccccc21`: the results for the Activity in assay [1], in assay [2] and in assay [3] were 17.8%, -5% and 0%, respectively.

In the case of `C#CCN(CC#C)[C@@H]1C[C@@H](O)c2ccccc21`, the values for the Activity in assay [1], in assay [2] and in assay [3] were 19.6%, -1% and -0.5%, respectively.

`C#CCN(CC#C)[C@@H]1C[C@H](OC(C)=O)c2ccccc21`: the Activity in assay [1] is 18.2%; in assay [2], 0%; in assay [3] it was -1.5%.

Consider `C#CCN(CC#C)[C@@H]1C[C@@H](OC(C)=O)c2ccccc21`, for which the Activity in assay [1] was 12.3%; in assay [2] it was 0%; in assay [3], -0.5%.

For the compound `C#CCN(CC#C)[C@@H]1C[C@H](OC(=O)c2ccccc2)c2ccccc21`, the Activity is given as 16.4% in assay [1], -5.1% in assay [2] and 1.6% in assay [3].

For the compound `C#CCN(CC#C)[C@@H]1C[C@@H](OC(=O)c2ccccc2)c2ccccc21`, the Activity in assay [1] is reported as -5.8%; in assay [2], 6.9%; in assay [3] it was -1.3%.
